Measured values published in ChEMBL document CHEMBL1140385, “Synthesis and antibacterial activity of 3-substituted-6-(3-ethyl-4-methylanilino)uracils” (J Med Chem, 2005).
Converted amounts (≈) assume the structure as drawn.

Columns and labels:
Staphylococcus aureus [1] = assay: In vitro minimum inhibitory concentration against Staphylococcus aureus upon incubation at 37 degree C for 16 to 24 hr by dissolving in DMSO (1%); format: functional
Enterococcus faecalis [2] = assay: In vitro minimum inhibitory concentration against Enterococcus faecalis upon incubation at 37 degree C for 16 to 24 hr by dissolving in DMSO (1%); format: functional
Procedure, shortened: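 Log-phase E. faecalis was grown in brain-heart infusion broth and seeded at (3-7) × 10^5 CFU/mL. Duplicate 2-fold dilutions ran from 20 to 1.25 µg/mL, final 1% DMSO. After 16-24 h at 37 °C with shaking, OD600 was read.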

Staphylococcus aureus [3] = assay: In vitro minimum inhibitory concentration against Methicillin-resistant Staphylococcus aureus upon incubation at 37 degree C for 16 to 24 hr by dissolving in DMSO (1%); format: functional
Procedure, shortened: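 Broth microdilution (modified NCCLS M7-A4). Staphylococci grown to log phase in Luria broth, seeded at (3-7) × 10⁵ CFU/mL. Compounds 2-fold diluted from DMSO stocks, 20 to 1.25 µg/mL, final 1% DMSO, in duplicate. Incubated 37 °C, 16-24 h, with shaking. OD600 read.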

Staphylococcus aureus [4] = assay: In vitro minimum inhibitory concentration against Staphylococcus aureus (Smith) upon incubation at 37 degree C for 16 to 24 hr by dissolving in DMSO (1%); format: functional
[5] = biological target: DNA polymerase III PolC-type (Bacillus subtilis (strain 168), UniProt P13267); assay: Inhibitory concentration against Bacillus subtilis DNA polymerase IIIC using [3H]dTMP 250 pM (30 degree C for 10 min)
Sequence of DNA polymerase III PolC-type (P13267 whole entry, the tested form may be a part): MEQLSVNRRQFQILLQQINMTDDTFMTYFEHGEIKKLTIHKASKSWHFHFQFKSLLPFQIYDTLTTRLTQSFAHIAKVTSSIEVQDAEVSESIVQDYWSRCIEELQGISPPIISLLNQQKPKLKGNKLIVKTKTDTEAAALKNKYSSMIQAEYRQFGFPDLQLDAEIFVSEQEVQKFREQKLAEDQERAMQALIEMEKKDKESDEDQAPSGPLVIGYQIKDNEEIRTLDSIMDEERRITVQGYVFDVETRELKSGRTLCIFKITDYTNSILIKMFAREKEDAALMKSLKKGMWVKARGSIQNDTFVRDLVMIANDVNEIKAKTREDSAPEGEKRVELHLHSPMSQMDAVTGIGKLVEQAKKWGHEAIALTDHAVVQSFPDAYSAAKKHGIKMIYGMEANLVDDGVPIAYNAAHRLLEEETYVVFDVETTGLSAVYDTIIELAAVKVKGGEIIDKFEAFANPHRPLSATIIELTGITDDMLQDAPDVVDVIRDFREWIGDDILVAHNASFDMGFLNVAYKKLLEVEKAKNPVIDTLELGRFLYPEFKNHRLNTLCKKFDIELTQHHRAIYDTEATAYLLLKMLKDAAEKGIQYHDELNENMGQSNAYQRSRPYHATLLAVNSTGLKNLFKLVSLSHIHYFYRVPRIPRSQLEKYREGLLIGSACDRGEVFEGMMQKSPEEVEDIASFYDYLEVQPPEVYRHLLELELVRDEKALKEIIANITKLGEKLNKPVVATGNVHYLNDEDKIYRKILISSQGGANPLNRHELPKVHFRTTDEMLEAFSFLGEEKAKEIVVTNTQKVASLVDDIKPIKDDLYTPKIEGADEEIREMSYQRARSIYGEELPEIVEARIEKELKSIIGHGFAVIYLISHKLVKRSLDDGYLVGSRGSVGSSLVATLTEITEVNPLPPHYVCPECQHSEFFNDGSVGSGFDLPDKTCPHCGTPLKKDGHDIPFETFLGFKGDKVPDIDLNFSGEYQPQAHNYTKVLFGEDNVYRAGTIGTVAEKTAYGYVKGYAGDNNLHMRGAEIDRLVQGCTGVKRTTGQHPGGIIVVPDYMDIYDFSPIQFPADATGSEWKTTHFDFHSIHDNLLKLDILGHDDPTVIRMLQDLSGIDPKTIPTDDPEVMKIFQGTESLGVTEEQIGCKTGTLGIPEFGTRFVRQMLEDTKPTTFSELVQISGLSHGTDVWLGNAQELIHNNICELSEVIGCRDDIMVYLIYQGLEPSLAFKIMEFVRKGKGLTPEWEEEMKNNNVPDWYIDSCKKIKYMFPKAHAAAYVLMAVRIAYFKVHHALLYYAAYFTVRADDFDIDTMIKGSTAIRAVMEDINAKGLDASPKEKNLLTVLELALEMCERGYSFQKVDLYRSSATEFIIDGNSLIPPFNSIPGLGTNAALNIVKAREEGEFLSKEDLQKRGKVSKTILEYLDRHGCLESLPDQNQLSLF
Procedure, shortened: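 Homogeneous recombinant B. subtilis pol IIIC, 0.025-0.06 units, acted on activated calf thymus DNA with Mg2+, DTT, glycerol, dATP, dCTP, dTTP and [3H]dTTP, without dGTP. Compounds were serially diluted from DMSO. Reactions ran 10 min at 30 °C, were stopped with TCA-pyrophosphate, and the filter-collected precipitate was scintillation counted. Apparent Ki was read directly from this truncated assay; average standard deviation ±44%.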

Bacillus subtilis = assay: In vitro minimum inhibitory concentration against Bacillus subtilis upon incubation at 37 degree C for 16 to 24 h; format: functional
Staphylococcus aureus [6] = assay: Serum effect on MIC against Staphylococcus aureus (Smith) as ratio of MIC value in presence and absence of 50% fetal calf serum; format: functional
Procedure, shortened: (§1)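 Broth microdilution MIC was repeated with 50% fetal calf serum added to the growth medium (LB for S. aureus, brain-heart infusion broth for E. faecalis). The inoculum was (3-7) × 10^5 CFU/mL in 1% DMSO, incubated at 37 °C for 16-24 h, and read by OD600. The serum effect is the MIC with serum relative to the MIC without serum.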

Enterococcus faecalis [7] = assay: Serum effect on MIC of compound was measured against Enterococcus faecalis as ratio of MIC value in presence and absence of 50% fetal calf serum; format: functional; procedure, shortened: as §1
Enterococcus faecium [8] = assay: In vitro minimum inhibitory concentration against Vancomycin resistant Enterococci faecium upon incubation at 37 degree C for 16 to 24 hr by dissolving in DMSO (1%); format: functional
Procedure, shortened: (§2)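 Broth microdilution (modified NCCLS M7-A4). Enterococci grown to log phase in brain-heart infusion broth, seeded at (3-7) × 10⁵ CFU/mL. Compounds 2-fold diluted from DMSO stocks, 20 to 1.25 µg/mL, final 1% DMSO, in duplicate. Incubated 37 °C, 16-24 h, with shaking. OD600 read.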

Enterococcus faecium [9] = assay: In vitro minimum inhibitory concentration against Enterococcus fecium upon incubation at 37 degree C for 16 to 24 hr by dissolving in DMSO (1%); format: functional; procedure, shortened: as §2
Staphylococcus aureus [10] = assay: Effect on survival of staphylococcus aureus (Smith) ip-infected mice at a concentration 10 mg/kg; format: functional
Procedure, shortened: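 Male pathogen-free Swiss-Webster mice (20-24 g), groups of five, infected ip with ca. 10⁸ CFU log-phase S. aureus Smith (grown 37 °C in LB, washed, in 0.5 mL LB). Single ip dose 15 min post-infection, in 10% DMSO/peanut oil or PBS. Survivors counted at 72 h post-infection.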

SMILES | MIC (Staphylococcus aureus [1]) [µg/mL] | MIC (Enterococcus faecalis [2]) [µg/mL] | MIC (Staphylococcus aureus [3]) [µg/mL] | MIC (Staphylococcus aureus [4]) [µg/mL] | Ki [5] [µM] | MIC (Bacillus subtilis) [µg/mL] | MIC+/MIC- (Staphylococcus aureus [6]) | MIC+/MIC- (Enterococcus faecalis [7]) | MIC (Enterococcus faecium [8]) [µg/mL] | MIC (Enterococcus faecium [9]) [µg/mL] | Activity (Staphylococcus aureus [10])
CCc1cc(Nc2cc(=O)n(CCCCCCCCN3CCOCC3)c(=O)[nH]2)ccc1C | 10 (≈ 22.6 µM) | 10 (≈ 22.6 µM) | 20 (≈ 45.2 µM) | 10 (≈ 22.6 µM) | 0.076 | 2.5 (≈ 5.65 µM) | >7.1 | >12.8 | 5 (≈ 11.3 µM) | 10 (≈ 22.6 µM) | 
CCc1cc(Nc2cc(=O)n(CCCC#N)c(=O)[nH]2)ccc1C | 5 (≈ 16 µM) | 5 (≈ 16 µM) | 5 (≈ 16 µM) |  |  |  | 5.4 |  | 5 (≈ 16 µM) | 5 (≈ 16 µM) | 2
CCc1cc(Nc2cc(=O)n(CCCN3CCOCC3)c(=O)[nH]2)ccc1C |  | 10 (≈ 26.8 µM) | 10 (≈ 26.8 µM) | 10 (≈ 26.8 µM) |  |  | 2.9 | 1.6 | 5 (≈ 13.4 µM) | 5 (≈ 13.4 µM) | 
CCc1cc(Nc2cc(=O)n(CCOCCO)c(=O)[nH]2)ccc1C |  | 5 (≈ 15 µM) | 10 (≈ 30 µM) | 5 (≈ 15 µM) |  |  | 7.5 |  | 2.5 (≈ 7.5 µM) | 5 (≈ 15 µM) | 4
CCc1cc(Nc2cc(=O)n(CCN3CCOCC3)c(=O)[nH]2)ccc1C | 10 (≈ 27.9 µM) | 5 (≈ 13.9 µM) | 5 (≈ 13.9 µM) |  |  |  | 5.5 | 2.7 | 5 (≈ 13.9 µM) |  | 
CCc1cc(Nc2cc(=O)n(CCOCCOC)c(=O)[nH]2)ccc1C | 5 (≈ 14.4 µM) | 5 (≈ 14.4 µM) | 5 (≈ 14.4 µM) |  |  |  | 5.5 |  | 5 (≈ 14.4 µM) | 5 (≈ 14.4 µM) | 2
